The source of these data is ChEMBL document CHEMBL4251751 (J Med Chem, 2018).

In brackets after ≈: the same amount, converted by molar mass. Activity calls are given as the source filed them. No cut-off for these calls is given here.

Data set [1] addresses T1, Peroxisome proliferator-activated receptor gamma (Homo sapiens, UniProt P37231).
T1 sequence (P37231 whole entry): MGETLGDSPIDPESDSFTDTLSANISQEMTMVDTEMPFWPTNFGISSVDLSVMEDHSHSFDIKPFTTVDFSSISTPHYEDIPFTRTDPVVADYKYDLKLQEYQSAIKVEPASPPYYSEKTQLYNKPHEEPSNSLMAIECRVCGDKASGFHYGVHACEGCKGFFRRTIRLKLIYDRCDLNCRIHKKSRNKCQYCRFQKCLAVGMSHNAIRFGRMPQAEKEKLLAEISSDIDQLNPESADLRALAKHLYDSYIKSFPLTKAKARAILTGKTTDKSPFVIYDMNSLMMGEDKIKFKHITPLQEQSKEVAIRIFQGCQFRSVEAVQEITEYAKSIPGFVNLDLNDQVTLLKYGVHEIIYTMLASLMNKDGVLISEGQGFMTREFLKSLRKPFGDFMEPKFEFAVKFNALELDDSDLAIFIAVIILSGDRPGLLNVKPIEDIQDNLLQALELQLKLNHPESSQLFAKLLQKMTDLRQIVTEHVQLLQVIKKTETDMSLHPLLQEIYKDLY
In words: Partial agonist activity at human PPARgamma LBD expressed HEK293T cells after 12 to 14 hrs by dual-glo luciferase reporter gene assay.

The target in data set [2] is T2, Bifunctional epoxide hydrolase 2 (Homo sapiens, UniProt P34913).
T2 sequence (P34913 whole entry): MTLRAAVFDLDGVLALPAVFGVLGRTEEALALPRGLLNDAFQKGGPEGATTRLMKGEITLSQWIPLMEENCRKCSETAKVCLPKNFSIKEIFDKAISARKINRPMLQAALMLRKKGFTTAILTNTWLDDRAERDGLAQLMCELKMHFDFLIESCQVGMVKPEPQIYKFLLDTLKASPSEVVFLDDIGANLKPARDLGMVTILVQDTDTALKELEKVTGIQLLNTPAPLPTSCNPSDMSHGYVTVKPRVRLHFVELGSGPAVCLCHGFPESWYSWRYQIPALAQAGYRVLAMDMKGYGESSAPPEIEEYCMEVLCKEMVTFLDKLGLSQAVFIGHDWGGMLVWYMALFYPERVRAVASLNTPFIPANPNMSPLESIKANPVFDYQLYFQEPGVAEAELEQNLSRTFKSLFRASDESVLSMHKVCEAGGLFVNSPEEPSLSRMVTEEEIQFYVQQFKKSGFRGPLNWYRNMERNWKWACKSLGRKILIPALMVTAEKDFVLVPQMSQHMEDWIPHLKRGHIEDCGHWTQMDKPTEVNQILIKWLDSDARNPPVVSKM
In words: Inhibition of recombinant human sEH using PHOME as substrate preincubated for 30 mins followed by substrate addition and measured after 30 mins by spectrofluorimetry.

The target in data set [3] is T3, Cysteinyl leukotriene receptor 1 (Homo sapiens, UniProt Q9Y271).
T3 sequence (Q9Y271 whole entry): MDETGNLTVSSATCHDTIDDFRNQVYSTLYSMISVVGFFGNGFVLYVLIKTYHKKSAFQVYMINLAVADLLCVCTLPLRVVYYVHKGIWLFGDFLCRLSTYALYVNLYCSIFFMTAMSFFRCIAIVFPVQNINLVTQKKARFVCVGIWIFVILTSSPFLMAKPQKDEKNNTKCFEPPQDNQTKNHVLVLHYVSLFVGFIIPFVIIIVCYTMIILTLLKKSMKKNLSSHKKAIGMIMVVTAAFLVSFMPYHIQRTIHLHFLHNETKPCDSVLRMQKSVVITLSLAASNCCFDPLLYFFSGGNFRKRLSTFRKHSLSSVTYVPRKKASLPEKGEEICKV
In words: Antagonist potency at human CysLT1R expressed in African green monkey COS7 cells assessed as inhibition of LTD4-induced Ca2+ levels after 60 mins by fura-2/AM-fluorescence based spectrofluorimetry. Format: functional, cell-based. The following applies: read-out: pA2 (converted).

The nature of data set [4]: Aqueous solubility of the compound at 5 mg after 24 hrs by HPLC analysis. The format is physicochemical. The following applies: water.
Data set [5] concerns the target T4, Nuclear receptor subfamily 1 group I member 3 (Homo sapiens, UniProt Q14994).
T4 sequence (Q14994 whole entry): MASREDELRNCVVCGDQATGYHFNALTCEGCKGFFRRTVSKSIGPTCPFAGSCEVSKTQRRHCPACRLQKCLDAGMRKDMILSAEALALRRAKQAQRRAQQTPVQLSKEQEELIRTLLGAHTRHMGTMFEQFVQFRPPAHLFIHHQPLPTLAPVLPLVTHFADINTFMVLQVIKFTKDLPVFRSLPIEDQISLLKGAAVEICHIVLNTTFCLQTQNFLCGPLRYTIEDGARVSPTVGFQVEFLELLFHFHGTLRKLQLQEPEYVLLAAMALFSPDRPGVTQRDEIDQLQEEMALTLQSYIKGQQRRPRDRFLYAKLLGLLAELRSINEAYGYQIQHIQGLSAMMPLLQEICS
In words: Agonist activity at human CAR LBD expressed HEK293T cells at 10 uM after 12 to 14 hrs by dual-glo luciferase reporter gene assay. Format: ADME.

A short description of data set [6]: Lipophilicity, log D of the compound at 30 uM at pH 7.4 by HPLC method. The format is physicochemical. The following applies: buffer.
Data set [7] is described as follows: Metabolic stability in Sprague-Dawley rat liver microsomes assessed as compound remaining at 10 uM in presence of NADPH regenerating system after 4 hrs by HPLC analysis. Format: ADME, microsome. The following applies: read-out: Stability. On the technique in general: Microsomes from liver hold many membrane-bound enzymes, among them those of drug oxidation.
The test system of data set [8] is Mus musculus. In words: Anti-inflammatory activity in zymosan-induced paw edema C57BL/6N mouse model assessed as reduction in paw edema at 10 mg/kg, po via gavage pretreated for 30 mins followed by zymosan injection and measured after 8 hrs post zymosan injection by plethysmometry. Format: functional, organism-based. Summed up: (§1)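 Zymosan was injected intraplantar into one hindpaw of C57BL/6N mice. Test compound or vehicle was given orally at 10 mg/kg 30 min beforehand. Paw edema was measured by plethysmometry at 8 h and 24 h after zymosan, with the contralateral hindpaw as a control.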

Data set [9] relates to Mus musculus. In words: Anti-inflammatory activity in zymosan-induced paw edema C57BL/6N mouse model assessed as reduction in paw edema at 10 mg/kg, po via gavage pretreated for 30 mins followed by zymosan injection and measured after 24 hrs post zymosan injection by plethysmometry. Format: functional, organism-based. Put shortly: as §1
For data set [10], the target named is T5, Nuclear receptor subfamily 1 group I member 2 (Homo sapiens, UniProt O75469).
T5 sequence (O75469 whole entry): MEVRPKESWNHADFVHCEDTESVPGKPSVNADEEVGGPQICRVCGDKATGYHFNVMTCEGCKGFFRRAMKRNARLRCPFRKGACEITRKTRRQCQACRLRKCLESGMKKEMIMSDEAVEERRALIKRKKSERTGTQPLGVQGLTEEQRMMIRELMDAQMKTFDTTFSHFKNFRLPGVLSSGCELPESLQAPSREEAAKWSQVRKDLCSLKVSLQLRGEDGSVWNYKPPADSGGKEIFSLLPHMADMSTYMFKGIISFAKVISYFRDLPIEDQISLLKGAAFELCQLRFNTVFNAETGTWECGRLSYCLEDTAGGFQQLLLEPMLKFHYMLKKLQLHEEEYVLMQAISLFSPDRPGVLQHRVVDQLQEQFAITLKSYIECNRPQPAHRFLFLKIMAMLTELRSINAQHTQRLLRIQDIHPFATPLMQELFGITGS
In words: Agonist activity at human PXR LBD expressed HEK293T cells at 10 uM after 12 to 14 hrs by dual-glo luciferase reporter gene assay. Format: ADME. For orientation: In a reporter assay the amount or activity of a reporter protein is the signal.

In data set [11] the target is T6, Peroxisome proliferator-activated receptor gamma (Mus musculus) (UniProt P37238).
T6 sequence (whole entry): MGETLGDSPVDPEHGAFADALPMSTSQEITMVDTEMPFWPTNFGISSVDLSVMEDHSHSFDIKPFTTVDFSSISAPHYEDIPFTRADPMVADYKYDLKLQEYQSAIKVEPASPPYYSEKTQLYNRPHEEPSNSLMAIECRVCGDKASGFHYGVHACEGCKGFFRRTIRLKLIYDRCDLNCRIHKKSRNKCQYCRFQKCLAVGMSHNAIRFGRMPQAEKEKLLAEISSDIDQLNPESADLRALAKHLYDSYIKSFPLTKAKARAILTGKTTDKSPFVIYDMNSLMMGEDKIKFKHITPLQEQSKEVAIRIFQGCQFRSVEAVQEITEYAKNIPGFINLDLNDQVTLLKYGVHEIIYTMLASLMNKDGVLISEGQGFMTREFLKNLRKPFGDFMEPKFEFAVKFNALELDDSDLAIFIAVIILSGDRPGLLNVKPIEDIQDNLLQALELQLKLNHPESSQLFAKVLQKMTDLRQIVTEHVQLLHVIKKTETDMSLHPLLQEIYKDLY
In words: Agonist activity at PPARgamma in mouse 3T3-L1 cells assessed as increase in CPT1A mRNA expression at 1 uM after 15 days by quantitative real-time PCR method. Format: cell-based. A general note: Real-time PCR tracks product formation cycle by cycle.

In data set [12] the target is T7, Peroxisome proliferator-activated receptor gamma (Mus musculus, UniProt P37238).
T7 sequence (P37238 whole entry): T6 sequence (whole entry)
In words: Agonist activity at PPARgamma in mouse 3T3-L1 cells assessed as induction of adipocyte differentiation at 1 uM after 15 days by Oil Red O staining-based assay. Conditions: 3t3-l1, 360 h. The format is cell-based.

Data set [13] deals with T7, Peroxisome proliferator-activated receptor gamma. In words: Agonist activity at PPARgamma in mouse 3T3-L1 cells assessed as increase in CD36 mRNA expression at 1 uM after 15 days by quantitative real-time PCR method. Format: cell-based. Conditions: 3t3-l1, 360 h.

A word on the EC50: it is the concentration giving half of the maximal effect. In general, IC50 refers to the concentration at which inhibition is half-maximal. For the compound `COc1cc(C(=O)NS(=O)(=O)c2cccc(F)c2)ccc1Cc1cn(C)c2ccc(NC(=O)NC3CCCCC3)cc12`, a half-maximal response in data set [1] (EC50) required 200 nM. The IC50 in data set [2] came to 410 nM. Moreover, the Kb in data set [3] is 12.6 nM.
Turning to `COc1cc(C(=O)NS(=O)(=O)c2cc(Cl)cc(Cl)c2)ccc1Cc1cn(C)c2ccc(NC(=O)NC3CCCCC3)cc12`, the EC50 in [1] stood at 740 nM. Moreover, the IC50 in data set [2] was determined as 550 nM. Also, the Kb in data set [3] is 6.31 nM.
As usually defined, the solubility is the concentration that dissolves in the medium under given conditions. One may read the logD as lipophilicity at a set pH, counting ionised and neutral species. Regarding `COc1cc(C(=O)NS(=O)(=O)c2ccccc2C)ccc1Cc1cn(C)c2ccc(NC(=O)OC3CCCC3)cc12` [ZAFIRLUKAST], the solubility at 24 h in data set [4] is 0.14 µg/mL (≈ 0.243 µM). For the same compound, the result in data set [5] and in [10] was Active. Further, in data set [6], the logD at 30 µM came out at 2.47. Further, in [7], the remaining at 4 h, 10 µM turned out to be 73%. Also, the result in data set [8] and in data set [9] was inactive. This compound also showed a concentration giving a half-maximal response (EC50) in data set [1] of 2440 nM. Further, the IC50 in data set [2] came to 2000 nM.
Consider `COc1cc(C(=O)NS(=O)(=O)c2cccc(C(F)(F)F)c2)ccc1Cc1cn(C)c2ccc(NC(=O)NC3CCCCC3)cc12`, for which, in [1], the EC50 was 350 nM. Moreover, the IC50 in data set [2] was determined as 1490 nM. Also, in data set [3], the Kb is 5.01 nM.
For `COc1cc(C(=O)NS(=O)(=O)c2ccccc2C)ccc1Cc1cn(C)c2ccc(NC(=O)NC3CCCCC3)cc12`, in that order: 670 nM, 150 nM and 25.1 nM.
Turning to `COc1cc(C(=O)NS(=O)(=O)c2cccc(Cl)c2)ccc1Cc1cn(C)c2ccc(NC(=O)OC3CCCC3)cc12`, the EC50 in [1] was 140 nM. For the same compound, the IC50 in data set [2] amounted to 7000 nM. Moreover, the Kb in data set [3] is 0.1 nM.
Take `CN(CCOc1ccc(CC2SC(=O)NC2=O)cc1)c1ccccn1` (stereo unspecified) [ROSIGLITAZONE]: the outcome in [11] was Active. Moreover, the result in [12] and in [13] was Active.
In data set [1], `COc1cc(C(=O)NS(=O)(=O)c2ccccc2C)ccc1Cc1cn(C)c2ccc(NC(=O)NC3CCCC3)cc12` showed an EC50 of 2490 nM. Moreover, the IC50 in data set [2] was 590 nM. For the same compound, in [3], the Kb is 0.794 nM.
With `COc1cc(C(=O)NS(=O)(=O)c2ccccc2)ccc1Cc1cn(C)c2ccc(NC(=O)OC3CCCC3)cc12`, the EC50 in [1] is 230 nM. Moreover, in data set [2], the IC50 was 2500 nM. Also, in data set [3], the Kb was 0.0794 nM.
On the same counts, the results for `COc1cc(C(=O)NS(=O)(=O)c2cccc(Cl)c2)ccc1Cc1cn(C)c2ccc(NC(=O)NC3CCCCC3)cc12` are 370 nM, 680 nM and 1.26 nM.
